Wee1 degr inh – Wee1 degradation inhibitors, primary screen, cell-based, HeLa, Wee1K328M-luciferase, luminescence; 1.2% of 220,000 active; AID 1321, 2008; HeLa Luc-Wee1K328M stability; 100% = proteasome inhibitor MG132 effect; reporter increase, % at 5 µM; Wee1-like protein kinase (Homo sapiens), P30291;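 active = activation above the mean of all tested compounds plus 3 SD, set per screening run, cut at about 8.8% in these data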;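 note: cells exposed to compound for 20 h before luminescence read; 0% = DMSO alone and 100% = MG132 at 30 µM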
Target sequence (P30291 whole entry K328M): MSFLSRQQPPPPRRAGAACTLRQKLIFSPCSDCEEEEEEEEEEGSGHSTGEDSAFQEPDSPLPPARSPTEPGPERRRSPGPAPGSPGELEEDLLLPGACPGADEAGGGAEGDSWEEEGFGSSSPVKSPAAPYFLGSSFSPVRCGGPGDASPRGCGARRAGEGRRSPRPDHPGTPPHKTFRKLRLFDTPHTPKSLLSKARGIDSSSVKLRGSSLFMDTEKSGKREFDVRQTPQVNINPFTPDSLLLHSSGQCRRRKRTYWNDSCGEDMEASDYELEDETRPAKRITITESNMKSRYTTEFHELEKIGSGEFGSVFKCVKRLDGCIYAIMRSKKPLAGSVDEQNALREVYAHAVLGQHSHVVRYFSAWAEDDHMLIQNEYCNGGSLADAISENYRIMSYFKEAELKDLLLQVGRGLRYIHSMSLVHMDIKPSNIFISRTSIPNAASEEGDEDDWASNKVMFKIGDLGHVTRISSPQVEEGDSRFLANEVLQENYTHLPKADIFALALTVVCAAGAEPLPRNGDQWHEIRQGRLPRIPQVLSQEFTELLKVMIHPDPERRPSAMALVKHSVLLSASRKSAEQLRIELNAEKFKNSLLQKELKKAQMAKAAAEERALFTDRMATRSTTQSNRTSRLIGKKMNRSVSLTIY
RBBP9 inh – human RBBP9 inhibitors, primary screen, biochemical, fluorescence polarization, FP-Rh probe, HTS. 0.2% of 220,000 active. inhibition, % at 7.94 µM. Serine hydrolase RBBP9 (Homo sapiens), O75884. recombinant RBBP9. AID 1515, 2009;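 active = inhibition above the campaign mean of all tested compounds plus 3 SD, cut at about 14% in these data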;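 note: plate controls were DMSO wells with RBBP9 for no effect and wells lacking RBBP9 protein for full effect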
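system = RBBP9 protein | input = RBBP9 at 2.5 µM in dispensed solution, before mixing | measured by = fluorescence polarization (mP), excitation 525 nm, emission 598 nm | incubation = enzyme-compound preincubation 30 min, then probe labeling 45 min, 25 °C | buffer or medium = Tris-NaCl-Pluronic buffer, pH 8.0 | compound = single dose 7.94 µM | also added = FP-Rh probe, 375 nM dispensing solution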
Pf gametocyte – late stage P. falciparum gametocyte viability inhibitors, primary screen, ATP luminescence, HTS | P. falciparum stage V gametocytes, 24 h | inhibition, % at 10.9 µM | 0.065% of 150,000 active | AID 743093, 2013;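 active = inhibition above the mean plus 3 SD of compounds within the control limits, set per campaign, cut at about 38% in these data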;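 note: 0% = DMSO wells and 100% = medium only without gametocytes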
TNF necrop inh – inhibitors of TNF-alpha triggered necroptosis, primary screen, cell-based, Jurkat FADD-/-, single concentration | 0.068% of 220,000 active | activation (protection from cell death), % at 10 µM | Jurkat FADD-/- TNF necroptosis rescue, ATP luminescence, 24 h; 0 = TNF only, 100 = no-TNF cells;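 active = activation, meaning protection from cell death, of at least 50% relative to plate controls; inactive = activation below 50%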;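 note: necroptosis triggered by 40 ng/mL TNF-alpha added together with compound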
m-calpain inh – inhibitors of pig calpain II, primary screen, biochemical, fluorogenic peptide substrate, 1536-well; purified calpain II, 30 min; inhibition, % at 16 µM; 0.37% of 220,000 active; AID 1236, 2008;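 active = inhibition above about 50%, limit read from the data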
L929 necroptosis – inhibitors of zVAD-triggered necroptosis, primary screen, L929 cells; L929 zVAD necroptosis rescue, ATP luminescence, 24 h; with zVAD 60 µM; viability rescue, % at 10 µM; 0.38% of 220,000 active; AID 1377, 2008;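 active = activation, scaled between plate controls, above about 75%, limit read from the data; inactive = activation under that limit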;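 note: 0% = zVAD with DMSO and 100% = DMSO alone without zVAD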
Wee1 stab conf – Wee1 degradation inhibitors, confirmation, cell-based, HeLa, Wee1K328M-luciferase, luminescence, triplicate. shares compounds with Wee1 degr inh. activation, % at 5 µM. HeLa Luc-Wee1K328M degradation; vehicle 0%, proteasome-blocked wells 100%. 4% of 1,100 active. AID 1410, 2008; in the data active = activation above about 8.9%
An asterisk follows results filed as active; i = inactive; / = no result shown. The list is not random: actives were taken first. Their share in the collection is about 2.1%.

SMILES	Wee1 degr inh	RBBP9 inh	Pf gametocyte	TNF necrop inh	m-calpain inh	L929 necroptosis	Wee1 stab conf
N#Cc1ccc(C23CC4(C2)[C@H](CN(Cc2ccc(C(F)(F)F)cc2)[C@@H]4c2ccccc2)C3c2ccc(Cl)nc2)cc1 (stereo partly drawn)	/	/	16	5	-44	0	/
O=C(NC1CCCCC1)c1cc(Cl)ccc1[N+](=O)[O-]	16*	-4	13	2	-4	0	0
C=CC[C@H](CC(=O)NCCO)C(=O)NC[C@@H](OC(=O)[C@@H](CC=C)CC(=O)OC(C)(C)C)c1ccccc1	/	/	17	/	/	/	/
CCOC(=O)N1CCN(C(=O)c2ccc3c(c2)ncn3C2CCCC2)CC1	3	-4	2	0	27	2	/
Cc1ccc(C(=O)CC(C(=O)O)P(=O)(c2ccccc2)c2ccccc2)cc1 (stereo not drawn)	14*	-2	-33	1	1	-1	1
O=C(CN1N=C(c2ccccc2)CCC1=O)NCCN1CCc2ccccc2C1	13*	-3	12	1	21	0	1
O=C(NC1CC2CCC(C1)N2Cc1ccccc1)c1ccccc1Br (stereo not drawn)	/	/	-3	/	/	/	/
Cc1ccc(O)c(-c2cc3ccccc3[nH]2)c1	11*	1	9	-3	i	-1	0
CC1(C)C(=O)NCCN1C(=O)CCCC(=O)O	12*	-14	-8	0	22	-1	2
CCN(CC)c1ccc(/C=N/NC(=O)c2ccco2)c(O)c1	5	1	-17	-24	21	43	/
Cc1[nH]c2ccccc2c1/C=N/Nc1nncn1N	1	4	36	-1	-19	4	/
O=C(CNC(=O)c1ccncc1)N/N=C/c1ccc(O)cc1O	13*	3	5	0	2	0	2
CCN(C(=O)CSc1nnc(C)n1Cc1ccccc1)C1CCS(=O)(=O)C1 (stereo not drawn)	13*	-12	/	0	12	-1	0
N=c1c2c3c(sc2ncn1Cc1ccco1)CCCCC3	12*	-7	-16	3	11	-1	-2
O=C(Nc1ccc(F)c(F)c1)c1cccnc1	7	-9	2	-3	20	0	/
CN1CCN(c2oc(Cc3cccc4ccccc34)nc2C#N)CC1	13*	3	14	0	-15	-1	0
O=C(O)C(F)=C(c1ccccc1)c1ccccc1	/	/	-34	/	/	/	/
CS(=O)(=O)Nc1cccc(C2=NN(S(C)(=O)=O)C(c3ccc4c(c3)OCO4)C2)c1 (stereo not drawn)	13*	-5	/	-1	0	2	6
Cn1c(CNc2ccc(Cl)cc2)nc2ccccc21	13*	5	-1	-1	12	0	8
OC(COCC(F)(F)C(F)(F)C(F)(F)C(F)F)Cn1c2ccccc2c2ccccc21 (stereo not drawn)	11*	-12	-3	6	30	49	0
CC(=C/c1ccccc1)/C=N/NC(=O)c1ccccn1	32*	-12	4	-8	-6	-1	-2
Cc1noc(C)c1NC(=O)N(C)C[C@H]1Oc2ccc(NS(=O)(=O)c3cn(C)cn3)cc2C(=O)N([C@H](C)CO)C[C@@H]1C	/	/	-18	/	/	/	/
O=C(CSc1nc2nn(-c3ccccc3)c(=O)c-2c2n1CCCCC2)NCCCc1ccccc1	18*	-8	-22	1	9	-1	2
O=C(C[n+]1ccc(C(=O)N/N=C/c2ccc(Cl)cc2Cl)cc1)c1ccccc1	13*	-2	/	-4	-4	2	-6
CCC/C(=N\NC(=O)c1cccc(C)c1)c1ccccc1	-3	3	5	2	-2	1	/
SMILES	Wee1 degr inh	RBBP9 inh	Pf gametocyte	TNF necrop inh	m-calpain inh	L929 necroptosis	Wee1 stab conf
O=S(=O)(Nc1nc2ccccc2nc1Nc1ccc2c(c1)OCO2)c1ccccc1	14*	-2	/	-1	-33	1	-1
CC1(C)C2CCC1(C)C(OCC[N+](C)(C)CC(=O)OC1CCCCC1)C2 (stereo not drawn)	1	-8	-7	-1	15	0	/
CCCc1ccc(C(=O)Cn2nc(C(=O)O)c3ccccc3c2=O)cc1	11*	-3	-8	1	10	1	2
COc1cc(/C=N/NC(=O)c2cc(C3CC3)[nH]n2)ccc1O	12*	-1	15	8	-18	75	-1
O=C(CN1CCN(Cc2ccccc2)CC1)N/N=C/C=C/c1ccco1	0	-8	/	-2	4	1	/
O=C(Cc1coc2ccc3ccccc3c12)N1CCc2ccccc21	1	-10	-21	0	-58	0	/
COc1ccc(NC(=O)Nc2ccccc2F)cc1	6	-4	7	-1	-8	0	/
O=C(O)CC/C(=N\NC(=O)CNC(=O)c1ccc(F)cc1)c1ccccc1	-2	-8	6	0	3	0	/
Cc1cc(C)nc(N2CCCC(C(=O)Nc3nc4ccc(S(C)(=O)=O)cc4s3)C2)n1 (stereo not drawn)	11*	-1	/	-4	-124	1	-2
CN1CCN(C(=O)c2cc3sc4ccccc4c3s2)CC1	14*	3	7	8	-12	2	1
CCCC(CCC(=O)Nc1cccc([N+](=O)[O-])c1)C(=O)O (stereo not drawn)	-2	-5	-13	1	-21	1	/
CC(Oc1ccccc1)C(=O)N1CCN=C1SCc1ccccc1 (stereo not drawn)	1	6	6	-1	-4	3	/
O=C(OCC(=O)c1ccccc1Cl)c1cnccn1	12*	1	/	0	-2	0	-6
COc1cc(CNc2ccc(N3CCN(C(C)=O)CC3)cc2)ccc1OCc1ccc(F)cc1	12*	3	-35	0	-26	6	3
O=C(COC(=O)/C=C/c1cccs1)Nc1nc(-c2ccccc2)cs1	-5	-1	3	-6	-16	2	/
Cn1cccc1/C=C1\SC(=Nc2ccccc2)NC1=O	19*	9	-4	-13	1	-1	14*
O=C(/C=C/c1ccc(F)cc1)c1ccc(N2CCOCC2)cc1	-2	0	-4	-1	6	0	/
O=C(Oc1ccc(=O)n(-c2ccccc2)n1)c1cccc(Cl)c1	11*	-1	-30	-1	-15	0	3
COc1ccccc1N(C)S(=O)(=O)c1ccc(Cl)c(C(=O)NC2=NCCS2)c1	12*	4	6	1	21	-1	2
Cc1ccc(Nc2nc(-c3ccncc3)cs2)cc1	18*	3	14	2	-15	5	7
